From ChEMBL document CHEMBL1124037, “Structure-activity relationship in PAF-acether. 4. Synthesis and biological activities of carboxylate isosteres” (J Med Chem, 1988)

Columns and labels:
Oryctolagus cuniculus [1] = experiment: In vitro antiaggregation activity against PAF-acether induced platelet aggregation when administered at dose of 1 uM/Kg after 2 minutes; assay type: functional
Oryctolagus cuniculus [2] = species: Oryctolagus cuniculus; experiment: In vitro aggregant (agonist) activity inducing platelet aggregation
Cavia porcellus [3] = experiment: In vivo activity for protection against PAF acether induced thrombocytopenia in guinea pig after 5 min of intravenous administration (1 mg/kg); assay type: functional
How it was run: (§1)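 Male Hartley guinea pigs (450-500 g), urethane 1.25 g/kg ip, pancuronium 2 mg/kg, ventilated (50 strokes/min, 10 mL/kg). Antagonist iv 5 min before PAF 100 ng/kg iv. Konzett-Rossler lung inflation resistance vs control group; platelet counts from carotid blood 1 min before and after PAF. Percent inhibition per dose.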

Cavia porcellus [4] = experiment: In vivo activity for protection against PAF acether induced thrombocytopenia in guinea pig after 5 min of intravenous administration (2 mg/kg); assay type: functional; how it was run: as §1
Cavia porcellus [5] = experiment: In vivo activity for protection against PAF-acether induced bronchoconstriction in guinea pig after 5 min of intravenous administration (0.5 mg/kg); assay type: functional; how it was run: as §1
Cavia porcellus [6] = experiment: In vivo activity for protection against PAF-acether induced bronchoconstriction in guinea pig after 5 min of intravenous administration (1 mg/kg); assay type: functional; how it was run: as §1
Cavia porcellus [7] = experiment: In vivo activity for protection against PAF-acether induced bronchoconstriction in guinea pig after 5 min of intravenous administration (2 mg/kg); assay type: functional; how it was run: as §1
Cavia porcellus [8] = experiment: In vivo activity for protection against acetylcholine induced bronchoconstriction in guinea pig after 5 min of intravenous administration (1 mg/kg); assay type: functional
Cavia porcellus [9] = experiment: In vivo activity for protection against acetylcholine induced bronchoconstriction in guinea pig after 5 min of intravenous administration (2 mg/kg); assay type: functional
Cavia porcellus [10] = experiment: In vivo activity for protection against histamine induced bronchoconstriction in guinea pig after 5 min of intravenous administration (1 mg/kg); assay type: functional
Cavia porcellus [11] = experiment: In vivo activity for protection against histamine induced bronchoconstriction in guinea pig after 5 min of intravenous administration (2 mg/kg); assay type: functional
Oryctolagus cuniculus [12] = experiment: […] antagonistic activity against platelet aggregation; assay type: functional
Oryctolagus cuniculus [13] = experiment: […] antagonistic activity against PAF induced platelet aggregation (5 x 10e-8 M ); assay type: functional
How it was run: (§2)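 Rabbit PRP (male New Zealand, citrated cardiac-puncture blood, 300g 10 min; 300 000 per µL). Antagonist added to stirred PRP 2 min before PAF (5×10⁻⁸ M), collagen (40 µg/mL) or arachidonic acid (2×10⁻⁴ M). Born turbidimetric aggregometry; inhibition vs control aggregation; IC50 from dose-response curves. Compounds dissolved in ethanol 10 mg/mL stock, diluted in saline.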

Oryctolagus cuniculus [14] = experiment: […] antagonistic activity against collagen induced platelet aggregation (40 ug/mL); assay type: functional; how it was run: as §2
Oryctolagus cuniculus [15] = experiment: […] antagonistic activity against arachidonic-acid induced platelet aggregation (2*10e-4 M); assay type: functional; how it was run: as §2
Rattus norvegicus [16] = experiment: In vivo activity for protection against PAF acether induced hypotension in rat after 5 mins of intravenous administration (2 mg/kg); assay type: functional
How it was run: (§3)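 Male Sprague-Dawley rats (280-300 g), pentobarbital 50 mg/kg ip; jugular iv dosing, carotid arterial pressure by transducer. Control response to PAF 0.3 µg/kg iv, then antagonist; PAF 0.3 µg/kg re-injected and hypotension recorded. One antagonist dose per rat; percent inhibition per dose.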

Rattus norvegicus [17] = experiment: In vivo activity for protection against acetylcholine induced hypotension in rat after 5 mins of intravenous administration (2 mg/kg); assay type: functional
How it was run: (§4)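 Male Sprague-Dawley rats (280-300 g), pentobarbital 50 mg/kg ip; jugular iv dosing, carotid pressure recorded. Same protocol as the PAF challenge but using acetylcholine 1 µg/kg iv as agonist: control response, antagonist, then re-challenge. One antagonist dose per rat; percent inhibition per dose.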

Cavia porcellus [18] = experiment: In vivo activity for protection against PAF acether induced bronchoconstriction in guinea pig after 5 min of intravenous administration (1 mg/kg); assay type: functional; how it was run: as §1
Cavia porcellus [19] = experiment: In vivo activity for protection against PAF acether induced bronchoconstriction in guinea pig after 5 min of intravenous administration (2 mg/kg); assay type: functional; how it was run: as §1
Cavia porcellus [20] = experiment: In vivo activity for protection against acetylcholine induced bronchoconstriction in guinea pig after 5 min of intravenous administration (5 mg/kg); assay type: functional
Rattus norvegicus [21] = experiment: In vivo activity for protection against PAF acether induced hypotension in rat after 5 mins of intravenous administration (5 mg/kg); assay type: functional; how it was run: as §3
Rattus norvegicus [22] = experiment: In vivo activity for protection against acetylcholine induced hypotension in rat after 5 mins of intravenous administration (5 mg/kg); assay type: functional; how it was run: as §4
Cavia porcellus [23] = experiment: In vivo activity for protection against PAF acether induced thrombocytopenia in guinea pig after 5 min of intravenous administration (0.5 mg/kg); assay type: functional; how it was run: as §1
Cavia porcellus [24] = experiment: In vivo activity for protection against PAF acether induced bronchoconstriction in guinea pig after 5 min of intravenous administration (0.5 mg/kg); assay type: functional; how it was run: as §1
Rattus norvegicus [25] = experiment: In vivo activity for protection against PAF acether induced hypotension in rat after 5 mins of intravenous administration (1 mg/kg); assay type: functional; how it was run: as §3
Rattus norvegicus [26] = experiment: In vivo activity for protection against acetylcholine induced hypotension in rat after 5 mins of intravenous administration (1 mg/kg); assay type: functional; how it was run: as §4
Cavia porcellus [27] = experiment: In vivo activity for protection against acetylcholine-induced bronchoconstriction in guinea pig after 5 min of intravenous administration (1 mg/kg); assay type: functional
Cavia porcellus [28] = experiment: In vivo activity for protection against acetylcholine-induced bronchoconstriction in guinea pig after 5 min of intravenous administration (2 mg/kg); assay type: functional
Oryctolagus cuniculus [29] = experiment: […] antagonistic activity against arachidonic-acid induced platelet aggregation at a concentration of 2*10e-4 M; assay type: functional; how it was run: as §2
Oryctolagus cuniculus [30] = experiment: […] antagonistic activity against collagen induced platelet aggregation at a concentration of 40 ug/mL; assay type: functional; how it was run: as §2
Oryctolagus cuniculus [31] = experiment: […] antagonistic activity against PAF induced platelet aggregation at a concentration of 5 x 10e-8 M; assay type: functional; how it was run: as §2

| SMILES | EC50 (Oryctolagus cuniculus [1]) | EC50 (Oryctolagus cuniculus [2]) | Protection (Cavia porcellus [3]) | Protection (Cavia porcellus [4]) | Protection (Cavia porcellus [5]) | Protection (Cavia porcellus [6]) | Protection (Cavia porcellus [8]) | Protection (Cavia porcellus [9]) | Protection (Cavia porcellus [10]) | Protection (Cavia porcellus [11]) | ED50 (Oryctolagus cuniculus [12]) | EC50 (Oryctolagus cuniculus [13]) | EC50 (Oryctolagus cuniculus [14]) | EC50 (Oryctolagus cuniculus [15]) | Protection (Rattus norvegicus [16]) | Protection (Rattus norvegicus [17]) | Protection (Cavia porcellus [18]) | Protection (Cavia porcellus [19]) | Protection (Rattus norvegicus [25]) | Protection (Rattus norvegicus [26]) | other results |
| --- | --- | --- | --- | --- | --- | --- | --- | --- | --- | --- | --- | --- | --- | --- | --- | --- | --- | --- | --- | --- | --- |
| CCCCCCCCCCCCCCCCCCOCC(COC(=O)CCC[N+](C)(C)C)OC(C)=O (stereo unspecified) | 12 µM | > 100 µM |  |  |  |  |  |  |  |  |  |  |  |  |  |  |  |  |  |  |  |
| CCCCCCCCCCCCCCCCCCOCC(COC(=O)CCCC[N+](C)(C)C)OCC.[I-] (stereo unspecified) |  |  | 24% | 55% | 69% | 77% | 0% | 9% | 0% | 0% | >100 µM | 8 µM | 60 µM | > 100 µM | 20% | 17% |  |  |  |  | Protection (Cavia porcellus [7]): 73% |
| CCCCCCCCCCCCCCCCCCOCC(COC(=O)CC[N+](C)(C)C)OC(C)=O (stereo unspecified) | 24 µM | > 100 µM |  |  |  |  |  |  |  |  |  |  |  |  |  |  |  |  |  |  |  |
| CCCCCCCCCCCCCCCCCCOCC(COC(=O)CCCC[N+](C)(C)C)OC(C)=O (stereo unspecified) | 18 µM | > 100 µM |  |  |  |  |  |  |  |  |  |  |  |  |  |  |  |  |  |  |  |
| CCCCCCCCCCCCCCCCCCNC(=O)OCC(COC(=O)CCCC[N+](C)(C)C)OC(C)=O.[I-] (stereo unspecified) |  |  |  | 38% |  |  |  | 79% |  | 17% | >100 µM | 13 µM | 70 µM | > 100 µM | 46% | 63% | 88% | 90% |  |  | Protection (Cavia porcellus [20]): 80%; Protection (Rattus norvegicus [21]): 58%; Protection (Rattus norvegicus [22]): 74% |
| CCCCCCCCCCCCCCCCCCNC(=O)OCC(COP(=O)([O-])OCC[n+]1ccsc1)OC (stereo unspecified) |  |  | 62% | 69% |  |  |  |  |  |  | >100 µM | 30.5 µM | 89 µM |  |  |  | 72% | 85% | 45% | 0% | Protection (Cavia porcellus [23]): 32%; Protection (Cavia porcellus [24]): 53% |
| CCCCCCCCCCCCCCCCCCOC[C@H](COC(=O)CCCC[N+](C)(C)C)OC(C)=O.[I-] |  |  | 38% | 57% | 79% | 90% |  |  | 35% | 20% | >100 µM |  |  |  | 32% | 5% |  |  | 18% | 18% | Protection (Cavia porcellus [7]): 88%; Protection (Cavia porcellus [27]): 21%; Protection (Cavia porcellus [28]): 0%; EC50 (Oryctolagus cuniculus [29]): > 100 µM; EC50 (Oryctolagus cuniculus [30]): ~90 µM; EC50 (Oryctolagus cuniculus [31]): 20 µM |
| CCCCCCCCCCCCCCCCCCOC[C@@H](COC(=O)CCCC[N+](C)(C)C)OC(C)=O.[I-] |  |  | 63% | 49% |  |  | 0% | 0% | 0% | 0% | >100 µM | 11 µM | 84 µM | > 100 µM | 34% | 20% | 91% | 93% | 12% | 16% | Protection (Cavia porcellus [24]): 61% |
| CCCCCCCCCCCCCCCCCCOCC(COC(=O)CCC[n+]1ccccc1)OCC.[Cl-] (stereo unspecified) |  |  | 52% | 60% | 60% | 100% | 34% | 16% | 16% | 8% | >100 µM | 1.5 µM | 100 µM | > 100 µM | 53% | 22% |  |  | 51% | 20% |  |
